Consider eleven molecules from paper PMC5542862 (Microcirculation (New York, N.Y. : 1994), 2017).

Like-named read-outs stand apart in the source and are kept apart here.

Test [1] concerns arcade and terminal arterioles of the hamster cheek pouch. In kind it is in vivo. The note with it: for Effect of muscarinic blockade on vasoactivity (in words): atropine 10^−7 M in tissue bath; for Effect of beta-adrenergic blockade on dilation (in words): propranolol 10^−6M in tissue bath; for Dose range of vasodilation / Control Dose Max dilation / Control (%) Max dilation: quiescent tissue; for Dose range of vasodilation: mucocutaneous microvasculature; for Control Dose Max dilation: 60-second micropipette exposure; for Control (%) Max dilation: at the dose of max dilation. In outline:
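Adult male hamsters were anaesthetised with pentobarbital (70 mg/kg), tracheostomised and kept at 37 °C. The left cheek pouch was superfused with 37 °C bicarbonate-buffered saline and rested 30 min. Test compound was given by micropipette (10–20 μm tip, with FITC-dextran 10−6M) at the arcade–terminal junction for 60 s, then 5 min recovery. One full concentration series per site, 2–4 sites ≥1000 μm apart. Fractional diameter change = (baseline−peak)/baseline; repeated-measures ANOVA.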

Test [2] has the same test system. The test is described as follows: Hamster cheek pouch intravital microscopy, nitrosative stress model. The test is classed as in vivo. The note with it: for Effect of nitrosative stress on the concentration response (in words): SNP 10^−4M in tissue bath for 2 minutes; for Stress (%) Max dilation: after stress, at the dose of max dilation; for Vasoactive response after stress compared with before (in words): nitrosative stress, agent 10^−4M by micropipette, n=35. The gist of the method:
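Anaesthetised male hamster cheek pouch, superfused with 37 °C bicarbonate saline. Stress: SNP 10−4M washed into the bath for 2 min, with endothelial dysfunction checked by micropipette acetylcholine 10−4M. Test compound was given by micropipette for 60 s with 5 min recovery, 15 min–3 h after stress, at most four exposures per site. Response = (baseline−peak)/baseline from video; repeated-measures ANOVA, unpaired t-test.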

The test system is the same in test [3]. The test is classed as in vivo. Conditions: 20s, 50 °C, within 500 μm of heat rim. In outline:
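In the superfused cheek pouch of anaesthetised male hamsters, a thermocouple-controlled microcautery Pt wire (300 μm) applied 50 °C for 20 s. After 15 min, micropipette exposures (60 s, 5 min recovery) were mapped to 1000 μm from the heat rim; only sites within 500 μm are reported. Diameter change = (baseline−peak)/baseline from video; repeated-measures ANOVA or unpaired t-test, α 0.05.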

Test [4] relates to adult human dermal fibroblasts. Conditions: cited from earlier work.
Test [5] deals with PDGF-BB. Conditions: Lin, et al., 2014, Zhu; cited from earlier work.
In test [6] the test system is PDGF-BB. The note with it: cited from earlier work; for Kd: read-out: KD for PDGF-BB binding.
The test system of test [7] is thermal burn injury progression. The note with it: rat hot comb model; cited from earlier work.

For `CC(C)NCC(O)c1ccc(O)c(O)c1` (stereo not drawn) [isoproterenol, reference compound], the “Diameter change, fractional change from baseline” value in test [1] (arcade arterioles, isoproterenol 10^−7M with propranolol (10^−6M), mean ± SD, n=23 sites) was 0.00±0.11; in test [1] (arcade arterioles, isoproterenol 10^−7M, no blocker, mean ± SD, n=23 sites), 0.41±0.3; in test [1] (terminal arterioles, isoproterenol 10^−6M with carazolol 10^−9M, mean+sem, significant constriction), −0.50+0.15; in test [1] (terminal arterioles, isoproterenol 10^−7M with propranolol (10^−6M), mean ± SD, n=23 sites), 0.01±0.00; in test [1] (terminal arterioles, isoproterenol 10^−7M, no blocker, mean ± SD, n=23 sites), 0.43±0.34.
Consider PSHISKYILRWRPK [EVA-1, epiviosamine-1], for which, in test [1], the “Effect of muscarinic blockade on vasoactivity (in words)” value (shortened to “Effect of muscarinic blockade”) is recorded as “no effect” and the “Dose range of vasodilation” value is reported as 10^−9–10^−8 M. In test [1] (arcade and terminal arterioles), the “Effect of beta-adrenergic blockade on dilation (in words)” value (“Effect of beta-adrenergic blockade” for short) is given as “prevented vasodilation”. Moreover, in test [1] (terminal arterioles), the “Control Dose Max dilation” value is on record as 10^−9M and the “Control (%) Max dilation” value came out at 22%. Also, in test [2], the “Effect of nitrosative stress on the concentration response (in words)” value (“Effect of nitrosative stress” for short) is on record as “left shift” and the “Stress (%) Max dilation” value worked out at 32%. Besides, the “Dilation at 10^−8M after thermal stress (in words)” value in test [3] (arcade arterioles) is given as “reversed to constriction”. Also, the “Response to sub-nanomolar dose after thermal stress (in words)” value in test [3] (both arteriolar types) is “significant vasodilation”. Moreover, in test [3] (terminal arterioles), the “Dilation at 10^−8M after thermal stress (in words)” value is “eliminated”. In test [4], the “Dose conferring survival activity” value is given as 10^−7 M. Also, the FN/PDGF-BB binding inhibition with PDGF-BB [5] is recorded as 95.5%. Besides, in the test on PDGF-BB [6], the “Dose range binding PDGF-BB” value was 10^−8–10^−7 M and the Kd is 0.2 µM. Moreover, the “Effect on thermal burn injury progression (in words)” value in test [7] is “limits thermal burn injury progression”.
Consider RWRPK [P37], for which the “Effect of beta-adrenergic blockade” value in test [1] (arcade and terminal arterioles) is “prevented vasodilation”. Further, the “Control (%) Max dilation” value in test [1] (terminal arterioles) turned out to be 19%. Also, in test [2], the “Effect of nitrosative stress” value is given as “left shift” and the “Stress (%) Max dilation” value stood at 45%. Further, the FN/PDGF-BB binding inhibition in the test with PDGF-BB [5] is recorded as 0.0%.
For FN: Full-length plasma fibronectin, the “Vasoactive response in quiescent tissue (in words)” value in test [1] (arcade and terminal arterioles, 10^−16–10^−4M by micropipette, N=5–8 per peptide) is on record as “induced only vasodilation”. In addition, in test [1], the “Effect of muscarinic blockade” value is “no effect”. For the same molecule, the “Effect of combined alpha- and beta-adrenergic blockade (in words)” value in test [1] (phentolamine 10^−5M plus propranolol 10^−6M) is “eliminated only the vasodilation with the peptides and not FN”. Besides, in test [1] (arcade and terminal arterioles), the “Effect of beta-adrenergic blockade” value is “significantly diminished dilation”.
Take LRWRPK [P39]: in test [1] (terminal arterioles), the “Control (%) Max dilation” value is recorded as 8%. In the test on PDGF-BB [5], the FN/PDGF-BB binding inhibition was 0.0%.
For `CNC[C@H](O)c1cccc(O)c1` [phenylephrine, reference compound], the “Diameter change, fractional change from baseline” value in test [1] (arcade arterioles, phenylephrine 10^−5M, no blocker, mean ± SD, n=23 sites) is reported as −0.52±0.18; in test [1] (arcade arterioles, phenylephrine 10^−6M, mean ± SD), −0.53±0.18; in test [1] (terminal arterioles, phenylephrine 10^−5M, no blocker, mean ± SD, n=23 sites) it was −0.48±0.16; in test [1] (terminal arterioles, phenylephrine 10^−6M, mean ± SD), −0.48±0.16. Moreover, in test [2], the “Vasoactive response after stress compared with before (in words)” value was “unaffected”.
For nitroprusside [reference compound], in test [2], the “Vasoactive response after stress compared with before (in words)” value was “not compromised”.
For YILRWRPK [P18], in test [1] (arcade and terminal arterioles), the “Effect of beta-adrenergic blockade” value is on record as “prevented vasodilation”. For the same molecule, in test [1] (terminal arterioles), the “Control Dose Max dilation” value is 10^−8M and the “Control (%) Max dilation” value is on record as 26%. Besides, in the test on PDGF-BB [5], the FN/PDGF-BB binding inhibition is recorded as 26%.
Turning to `CC(=O)OCC[N+](C)(C)C` [acetylcholine, reference compound], the “Diameter change, fractional change from baseline” value in test [1] (arcade arterioles, acetylcholine 10^−4M with atropine (10^−7 M), mean ± SD, n=26 sites) is on record as 0.03±0.15; in test [1] (arcade arterioles, acetylcholine 10^−4M, no blocker, mean ± SD, n=26 sites) it was 0.50±0.36; in test [1] (terminal arterioles, acetylcholine 10^−4M with atropine (10^−7 M), mean ± SD, n=26 sites), 0.03±0.10; in test [1] (terminal arterioles, acetylcholine 10^−4M, no blocker, mean ± SD, n=26 sites) it was 0.49±0.28.
Consider ILRWRPK [P7], for which, in test [1], the “Effect of muscarinic blockade” value is reported as “no effect” and the “Dose range of vasodilation” value is 10^−9–10^−8 M. The “Effect of beta-adrenergic blockade” value in test [1] (arcade and terminal arterioles) is “prevented vasodilation”. Besides, in test [1] (terminal arterioles), the “Control Dose Max dilation” value was 10^−8M and the “Control (%) Max dilation” value is on record as 28%. In addition, in test [2], the “Effect of nitrosative stress” value is listed as “left shift” and the “Stress (%) Max dilation” value amounted to 29%. Also, the FN/PDGF-BB binding inhibition with PDGF-BB [5] was 0.1%. For the same molecule, the Kd on PDGF-BB [6] was 1 µM.
For `Nc1ncnc2c1ncn2[C@@H]1O[C@H](CO)[C@@H](O)[C@H]1O` [adenosine, reference compound], the “Diameter change, fractional change from baseline” value came to 0.54±0.35 in test [1] (arcade arterioles, adenosine 10^−4 M, mean ± SD) and 0.60±0.43 in test [1] (terminal arterioles, adenosine 10^−4 M, mean ± SD). The “Vasoactive response after stress compared with before (in words)” value in test [2] is reported as “compromised”.
